Reference: paper PMC3206322 (ACS chemical neuroscience, 2011)
Where “and” joins values, the source holds several entries; their conditions need not be identical. Identical values can stand only once.

Tests used:
Assay type in all cases: cell-based
GluA2Qflip AMPA receptor [1] = target: T1, GluA2Qflip AMPA receptor (Homo sapiens, UniProt P42262); test: Laser-pulse photolysis rate measurement of channel opening; details: for Mechanism of inhibition: inhibited both kop and kcl
In short: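 Transfected HEK-293S cells expressing GluA2Qflip were whole-cell clamped at −60 mV, pH 7.4, 22 °C. After 6 s preincubation with inhibitor, caged glutamate was photolysed by a 355 nm laser pulse of 200–800 μJ, with released glutamate calibrated against free glutamate in the same cell. The kcl term was taken from kobs at 100 μM glutamate over a range of inhibitor concentrations (eq 4), and kop at 350 μM (eq 5).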

GluA2Qflip AMPA receptor [2] = target: T1, GluA2Qflip AMPA receptor; test: Laser-pulse photolysis amplitude measurement of whole-cell current
In short: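 HEK-293S cells in DMEM/10% FBS at 37 °C, 5% CO2, were transiently transfected with GluA2Qflip by calcium phosphate, with GFP and large T-antigen plasmids, and used at 48 h. Whole-cell recording at −60 mV, pH 7.4, 22 °C in HEPES/NaCl buffer. Caged glutamate was photolysed by a 355 nm pulse after 6 s inhibitor preincubation. The A/AI ratio versus inhibitor concentration was fitted by eq 6.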

GluA2Qflip AMPA receptor [3] = target: T1, GluA2Qflip AMPA receptor; test: Solution-flow amplitude measurement of whole-cell current; details: Ki (closed-channel), solution-flow technique, GluA2Qflip in HEK-293 cells; 100 μM glutamate; amplitude A/AI, eq 6
[4] = Ki (100 μM glu), amplitude measurement, laser-pulse photolysis, GluA2Qflip in HEK-293 cells, 100 μM glutamate, closed-channel state

T1 sequence (P42262 25-883 isoform P42262-2 limits assumed): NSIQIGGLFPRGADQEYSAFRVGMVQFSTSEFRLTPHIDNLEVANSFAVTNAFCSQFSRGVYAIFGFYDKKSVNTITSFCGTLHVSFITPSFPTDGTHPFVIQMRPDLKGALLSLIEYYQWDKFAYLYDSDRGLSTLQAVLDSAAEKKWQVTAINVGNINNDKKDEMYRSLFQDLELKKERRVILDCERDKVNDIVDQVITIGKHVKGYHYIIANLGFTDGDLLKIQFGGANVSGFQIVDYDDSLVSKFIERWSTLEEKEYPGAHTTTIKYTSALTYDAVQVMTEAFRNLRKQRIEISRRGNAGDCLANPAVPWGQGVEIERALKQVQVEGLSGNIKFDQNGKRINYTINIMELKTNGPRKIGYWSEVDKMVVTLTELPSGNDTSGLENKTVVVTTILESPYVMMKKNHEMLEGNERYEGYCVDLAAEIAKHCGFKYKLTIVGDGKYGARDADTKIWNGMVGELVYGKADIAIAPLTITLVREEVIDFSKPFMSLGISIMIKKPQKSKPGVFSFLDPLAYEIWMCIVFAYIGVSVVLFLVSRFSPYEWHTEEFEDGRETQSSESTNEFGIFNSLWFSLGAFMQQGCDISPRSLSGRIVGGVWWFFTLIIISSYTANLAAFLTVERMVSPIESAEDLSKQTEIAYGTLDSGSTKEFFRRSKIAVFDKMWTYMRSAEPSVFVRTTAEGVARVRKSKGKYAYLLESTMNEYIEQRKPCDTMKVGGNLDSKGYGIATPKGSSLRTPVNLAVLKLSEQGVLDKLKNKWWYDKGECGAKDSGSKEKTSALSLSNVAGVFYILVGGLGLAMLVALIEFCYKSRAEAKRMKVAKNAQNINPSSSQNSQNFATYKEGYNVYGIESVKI

`Nc1ccc(C2=NNC(=O)Cc3cc4c(cc32)OCO4)cc1` [BDZ-2, 1-(4-aminophenyl)-3,5-dihydro-7,8-methylenedioxy-4H-2,3-benzodiazepin-4-one] was tested, and the Ki (GluA2Qflip AMPA receptor [1]) was 48 µM and 194 µM, the Mechanism of inhibition (GluA2Qflip AMPA receptor [1]) was “noncompetitive” and the Ki (GluA2Qflip AMPA receptor [2]) was 23 to 25 µM. For the same compound, the Ki (GluA2Qflip AMPA receptor [2]; [4]) was 25 ± 1 µM and the Ki (GluA2Qflip AMPA receptor [3]) was 25 ± 1 µM.

With `CC1=NN=C(c2ccc(N)cc2)c2cc3c(cc2C1)OCO3` [GYKI 52466, 1-(4-aminophenyl)-4-methyl-7,8-methylenedioxy-5H-2,3-benzodiazepine] the Ki (GluA2Qflip AMPA receptor [1]) was 61 µM and 128 µM, the Mechanism of inhibition (GluA2Qflip AMPA receptor [1]) was “noncompetitive” and the Ki (GluA2Qflip AMPA receptor [2]) was 14 to 16 µM. For the same compound, the Ki (GluA2Qflip AMPA receptor [2]; [4]) was 15 ± 1 µM and the Ki (GluA2Qflip AMPA receptor [3]) was 14 ± 1 µM.
